The values below come from ChEMBL document CHEMBL3046951, “Volatile constituents from the leaves of Callicarpa japonica Thunb. and their antibacterial activities” (2004).

Holding throughout (type): functional
Assay [1] has as its system Listeria monocytogenes. Kind of assay: Antimicrobial activity against Listeria monocytogenes ATCC 19111 assessed as growth inhibition rate at 5.8 mg/l after 72 hr by spectrophotometry. Conditions: ATCC 19111, 72 h, read-out: GI. Summed up:
(§1)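 L. monocytogenes was grown at 30 °C in tryptic soy broth, subcultured for 18 h, and exposed to pure volatile compounds (>95% purity). Growth was followed by Bioscreen C optical density every 24 h for 72 h against a 10% Tween 80 control.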

Assay [2] has as its system Vibrio parahaemolyticus. Kind of assay: Antimicrobial activity against Vibrio parahaemolyticus ATCC 33844 assessed as growth inhibition rate at 5.8 mg/l after 72 hr by spectrophotometry. Conditions: ATCC 33844, 72 h, read-out: GI.
The subject of assay [3] is Escherichia coli. Kind of assay: Antimicrobial activity against Escherichia coli O157:H7 ATCC 43894 assessed as growth inhibition rate at 5.8 mg/l after 72 hr by spectrophotometry. Conditions: O157:H7 ATCC 43894, 72 h, read-out: GI.
For assay [4], the system named is Salmonella typhimurium. As to the kind of experiment: Antimicrobial activity against Salmonella enterica subsp. enterica serovar Typhimurium ATCC 14028 assessed as growth inhibition rate at 5.8 mg/l after 72 hr by spectrophotometry. Conditions: ATCC 14028, 72 h, read-out: GI.
For assay [5], the system named is Bacillus cereus. Kind of assay: Antimicrobial activity against Bacillus cereus ATCC 11778 assessed as growth inhibition rate at 5.8 mg/l after 72 hr by spectrophotometry. Conditions: ATCC 11778, 72 h, read-out: GI. Summed up:
(§2)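 Pure volatile compounds (purity >95%; one at 90%) were tested against B. cereus ATCC 11778. The strain was grown at 30 °C in nutrient broth for 24 h, then subcultured for 18 h. Optical density was read in a Bioscreen C every 24 h for 72 h, with 10% Tween 80 as the control.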

Assay [6] deals with Staphylococcus aureus. Kind of assay: Antimicrobial activity against Staphylococcus aureus ATCC 25923 assessed as growth inhibition rate at 5.8 mg/l after 72 hr by spectrophotometry. Conditions: ATCC 25923, 72 h, read-out: GI.
Assay [7] has as its system Listeria monocytogenes. Kind of assay: Antimicrobial activity against Listeria monocytogenes ATCC 19111 assessed as growth inhibition rate at 1.72 mg/l after 72 hr by spectrophotometry. Conditions: ATCC 19111, 72 h, read-out: GI. Summed up: as §1
Assay [8] has as its system Staphylococcus aureus. As to the kind of experiment: Antimicrobial activity against Staphylococcus aureus ATCC 25923 assessed as growth inhibition rate at 1.72 mg/l after 72 hr by spectrophotometry. Conditions: ATCC 25923, 72 h, read-out: GI.
For assay [9], the system named is Vibrio parahaemolyticus. Kind of assay: Antimicrobial activity against Vibrio parahaemolyticus ATCC 33844 assessed as growth inhibition rate at 1.72 mg/l after 72 hr by spectrophotometry. Conditions: ATCC 33844, 72 h, read-out: GI.
For assay [10], the system named is Escherichia coli. Kind of assay: Antimicrobial activity against Escherichia coli O157:H7 ATCC 43894 assessed as growth inhibition rate at 1.72 mg/l after 72 hr by spectrophotometry. Conditions: O157:H7 ATCC 43894, 72 h, read-out: GI.
In assay [11] the test system is Salmonella typhimurium. As to the kind of experiment: Antimicrobial activity against Salmonella enterica subsp. enterica serovar Typhimurium ATCC 14028 assessed as growth inhibition rate at 1.72 mg/l after 72 hr by spectrophotometry. Conditions: ATCC 14028, 72 h, read-out: GI. Summed up:
(§3)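 Salmonella Typhimurium ATCC 14028 grown in nutrient broth at 30 °C, precultured 24 h, then subcultured 1:100 for 18 h before testing. Single volatile compounds (>95% pure) were added. OD was read every 24 h over 72 h in a Bioscreen C, with 10% Tween 80 as the comparison control.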

For assay [12], the system named is Bacillus cereus. As to the kind of experiment: Antimicrobial activity against Bacillus cereus ATCC 11778 assessed as growth inhibition rate at 1.72 mg/l after 72 hr by spectrophotometry. Conditions: ATCC 11778, 72 h, read-out: GI. Summed up:
as §2

Assay [13] relates to Listeria monocytogenes. Kind of assay: Antimicrobial activity against Listeria monocytogenes ATCC 19111 assessed as growth inhibition rate at 6.32 mg/l after 72 hr by spectrophotometry. Conditions: ATCC 19111, 72 h, read-out: GI. The procedure, abridged:
as §1

The test system of assay [14] is Staphylococcus aureus. As to the kind of experiment: Antimicrobial activity against Staphylococcus aureus ATCC 25923 assessed as growth inhibition rate at 6.32 mg/l after 72 hr by spectrophotometry. Conditions: ATCC 25923, 72 h, read-out: GI.
Assay [15] relates to Vibrio parahaemolyticus. As to the kind of experiment: Antimicrobial activity against Vibrio parahaemolyticus ATCC 33844 assessed as growth inhibition rate at 6.32 mg/l after 72 hr by spectrophotometry. Conditions: ATCC 33844, 72 h, read-out: GI.
For assay [16], the system named is Escherichia coli. As to the kind of experiment: Antimicrobial activity against Escherichia coli O157:H7 ATCC 43894 assessed as growth inhibition rate at 6.32 mg/l after 72 hr by spectrophotometry. Conditions: O157:H7 ATCC 43894, 72 h, read-out: GI.
For assay [17], the system named is Salmonella typhimurium. As to the kind of experiment: Antimicrobial activity against Salmonella enterica subsp. enterica serovar Typhimurium ATCC 14028 assessed as growth inhibition rate at 6.32 mg/l after 72 hr by spectrophotometry. Conditions: ATCC 14028, 72 h, read-out: GI.
In assay [18] the test system is Bacillus cereus. Kind of assay: Antimicrobial activity against Bacillus cereus ATCC 11778 assessed as growth inhibition rate at 6.32 mg/l after 72 hr by spectrophotometry. Conditions: ATCC 11778, 72 h, read-out: GI. Summed up:
as §2

Assay [19] has as its system Listeria monocytogenes. As to the kind of experiment: Antimicrobial activity against Listeria monocytogenes ATCC 19111 assessed as growth inhibition rate at 13.04 mg/l after 72 hr by spectrophotometry. Conditions: ATCC 19111, 72 h, read-out: GI. The procedure, abridged: as §1
For assay [20], the system named is Vibrio parahaemolyticus. Kind of assay: Antimicrobial activity against Vibrio parahaemolyticus ATCC 33844 assessed as growth inhibition rate at 13.04 mg/l after 72 hr by spectrophotometry. Conditions: ATCC 33844, 72 h, read-out: GI.
Assay [21] deals with Escherichia coli. As to the kind of experiment: Antimicrobial activity against Escherichia coli O157:H7 ATCC 43894 assessed as growth inhibition rate at 13.04 mg/l after 72 hr by spectrophotometry. Conditions: O157:H7 ATCC 43894, 72 h, read-out: GI.
Assay [22] has as its system Salmonella typhimurium. Kind of assay: Antimicrobial activity against Salmonella enterica subsp. enterica serovar Typhimurium ATCC 14028 assessed as growth inhibition rate at 13.04 mg/l after 72 hr by spectrophotometry. Conditions: ATCC 14028, 72 h, read-out: GI. The procedure, abridged:
as §3

In assay [23] the test system is Bacillus cereus. As to the kind of experiment: Antimicrobial activity against Bacillus cereus ATCC 11778 assessed as growth inhibition rate at 13.04 mg/l after 72 hr by spectrophotometry. Conditions: ATCC 11778, 72 h, read-out: GI. Summed up:
as §2

Assay [24] deals with Staphylococcus aureus. As to the kind of experiment: Antimicrobial activity against Staphylococcus aureus ATCC 25923 assessed as growth inhibition rate at 13.04 mg/l after 72 hr by spectrophotometry. Conditions: ATCC 25923, 72 h, read-out: GI.

Molecules are shown by their SMILES.

Regarding `C=CC(O)CC` (centres undefined), the inhibition of growth at 5.8 µg/mL in the assay with Listeria monocytogenes [1] was determined as 0.4%; with Vibrio parahaemolyticus [2] it was 1.9%; with Escherichia coli [3], 0%; in the assay with Salmonella typhimurium [4] it was 5%; in the assay with Bacillus cereus [5] it was 9.3%; in the assay on Staphylococcus aureus [6] it was 2.4%.

`CCC(=O)C(C)=O` [2,3-PENTANEDIONE]: the inhibition of growth at 1.72 µg/mL with Listeria monocytogenes [7] amounted to 26.2%; with Staphylococcus aureus [8], 47.4%; in the assay on Vibrio parahaemolyticus [9] it was 39.3%; in the assay with Escherichia coli [10], 9.6%; with Salmonella typhimurium [11], 25.5%; in the assay on Bacillus cereus [12], 26.9%.

Turning to `CCCCCC(=O)CC` [3-OCTANONE], the inhibition of growth at 6.32 µg/mL in the assay with Listeria monocytogenes [13] is 0%; in the assay with Staphylococcus aureus [14], 5.2%; in the assay with Vibrio parahaemolyticus [15], 0%; in the assay on Escherichia coli [16], 3.1%; in the assay on Salmonella typhimurium [17], 5.1%; in the assay with Bacillus cereus [18] it was 0%.

Regarding `C=C1CC[C@@H]2C[C@H]1C2(C)C` [(+)-BETA-PINENE], the inhibition of growth at 13.04 µg/mL stood at 2.8% in the assay on Listeria monocytogenes [19]; 45.1% with Vibrio parahaemolyticus [20]; 3.4% with Escherichia coli [21]; 14.9% with Salmonella typhimurium [22]; 0% in the assay with Bacillus cereus [23]; 17.6% with Staphylococcus aureus [24].
